Here are results for 6 molecules from ChEMBL document CHEMBL1921692 (J Med Chem, 2011).

Data set [1] addresses T1, Growth hormone secretagogue receptor type 1 (Homo sapiens, UniProt Q92847). Put plainly: Partial agonist activity at GRLN receptor at 3 uM by aequorin assay. The data set is classed as functional. Put shortly: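 Aequorin Ca2+ bioluminescence in HEK-293 cells expressing human GRLN. Response at a 3 μM test concentration expressed relative to the maximal response to octanoylated human ghrelin.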

The target in data set [2] is T1, Growth hormone secretagogue receptor type 1. In words: Displacement of [125I-His9]-ghrelin from human GRLN receptor by radioligand binding assay. Summed up:
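Competitive binding on isolated membranes expressing GRLN, with 125I-His-9 octanoylated ghrelin as radioligand.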
On the technique in general: Loss of bound radioactivity is the signal in a displacement assay; it reports binding, not function.

A short description of data set [3]: Drug metabolism in rat liver microsomes after 15 mins. The format is ADME, Microsome. As to conditions: read-out: Drug metabolism.
Data set [4] in a line: Half life in human liver microsomes. The data set is classed as ADME, Microsome. (In general: Microsomes from liver hold many membrane-bound enzymes, among them those of drug oxidation.)
Data set [5] is described as follows: Cmax in Sprague-Dawley rat at 8 mg/kg, po. The data set is classed as ADME, organism-based. The arrangement: dose 8 mg/kg, route oral. As to conditions: in vivo. Put shortly:
(§1)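 Male Sprague−Dawley rats (250 ± 20 g), 3 per compound in a single experiment, gavage 8 mg/kg in physiological saline. Blood taken at 12 time points over 6 h into K3EDTA tubes. Plasma stored at −20 °C, assayed by LC-MS/MS, noncompartmental analysis.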

In data set [6] the test system is Rattus norvegicus. In words: Induction of gastric emptying in overnight-fasted po dosed Wistar rat administered 30 mins prior methylcellulose meal by […] analysis. The format is functional, organism-based. To be noted: Stomach.
Data set [7] in a line: Permeability across mucosal to serosal side in human Caco2 cells. To be noted: Caco-2, read-out: permeability. The format is ADME, cell-based. (In general: Caco-2 monolayers are a common model of the intestinal barrier.)
A short description of data set [8]: Permeability across serosal to mucosal side human Caco2 cells. The data set is classed as ADME, cell-based. To be noted: Caco-2, read-out: permeability.
A short description of data set [9]: AUC (0 to infinity) in Sprague-Dawley rat at 8 mg/kg, po. The data set is classed as ADME, organism-based. As to conditions: plasma. The arrangement: time infinity, dose 8 mg/kg, route oral. Summed up: as §1
Data set [10] can be described thus: Volume of distribution at steady state in Sprague-Dawley rat at 2 m/kg, iv. The data set is classed as ADME, organism-based. To be noted: in vivo, read-out: Vdss.
The test system of data set [11] is Rattus norvegicus. In words: Induction of gastric emptying in overnight-fasted iv dosed Wistar rat measured after 15 mins by […] analysis. The format is functional, organism-based, Stomach. Put shortly:
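Overnight-fasted male Wistar rats (200 ± 20 g), N = 5 per point. Compound given IV in 9% 2-hydroxypropyl-β-cyclodextrin together with an oral 2% methylcellulose meal containing 0.05% phenol red (2 mL). Sacrifice 15 min later; phenol red left in stomach read at 560 nm. […] Metoclopramide positive control at 10 mg/kg IV.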

Data set [12] can be described thus: Oral bioavailability in Sprague-Dawley rat at 8 mg/kg. To be noted: in vivo.
Data set [13] can be described thus: Elimination half life in Sprague-Dawley rat at 2 m/kg, iv. The format is ADME, organism-based. To be noted: in vivo, read-out: beta t1/2.
The target in data set [14] is T1, Growth hormone secretagogue receptor type 1. In words: Agonist activity at human GRLN receptor expressed in HEK293 cells assessed as calcium binding by Ca2+ bioluminescence aequorin assay. The data set is classed as functional, cell-based. Summed up:
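HEK-293 cells expressing human GRLN. Ca2+ bioluminescence read out by aequorin. Duplicate samples, maximum tolerated interassay variability ±10%. Full agonism defined as maximal response >70% of that of octanoylated human ghrelin.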

In data set [15] the test system is Cynomolgus monkey. Put plainly: AUC (0 to infinity) in cynomolgus monkey at […], po. To be noted: in vivo.
The target of a further data set is T2, Cytochrome P450 1A2 (Homo sapiens, UniProt P05177).
T2 sequence (P05177 whole entry): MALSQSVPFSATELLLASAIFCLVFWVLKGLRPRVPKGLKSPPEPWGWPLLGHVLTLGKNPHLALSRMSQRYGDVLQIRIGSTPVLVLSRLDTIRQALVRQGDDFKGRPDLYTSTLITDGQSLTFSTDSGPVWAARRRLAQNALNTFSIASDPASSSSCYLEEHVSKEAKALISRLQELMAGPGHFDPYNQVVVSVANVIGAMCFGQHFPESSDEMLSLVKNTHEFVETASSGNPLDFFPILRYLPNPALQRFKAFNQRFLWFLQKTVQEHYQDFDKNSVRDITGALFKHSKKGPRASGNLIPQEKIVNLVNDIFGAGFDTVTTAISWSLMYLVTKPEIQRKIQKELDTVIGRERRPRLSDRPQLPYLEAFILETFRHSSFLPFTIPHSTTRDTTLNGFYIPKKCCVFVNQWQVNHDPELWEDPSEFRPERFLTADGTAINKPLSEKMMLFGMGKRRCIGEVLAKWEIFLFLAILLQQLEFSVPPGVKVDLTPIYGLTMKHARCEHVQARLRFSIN
Put plainly: Inhibition of human CYP1A2. The format is ADME.

Data set [16] can be described thus: Dissociation constant, pKa of the compound. The format is physicochemical.
The target in the next data set is Cytochrome P450 2C9 (Homo sapiens, UniProt P11712). In words: Inhibition of human CYP2C9. The data set is classed as ADME.
Sequence of Cytochrome P450 2C9 (P11712 whole entry): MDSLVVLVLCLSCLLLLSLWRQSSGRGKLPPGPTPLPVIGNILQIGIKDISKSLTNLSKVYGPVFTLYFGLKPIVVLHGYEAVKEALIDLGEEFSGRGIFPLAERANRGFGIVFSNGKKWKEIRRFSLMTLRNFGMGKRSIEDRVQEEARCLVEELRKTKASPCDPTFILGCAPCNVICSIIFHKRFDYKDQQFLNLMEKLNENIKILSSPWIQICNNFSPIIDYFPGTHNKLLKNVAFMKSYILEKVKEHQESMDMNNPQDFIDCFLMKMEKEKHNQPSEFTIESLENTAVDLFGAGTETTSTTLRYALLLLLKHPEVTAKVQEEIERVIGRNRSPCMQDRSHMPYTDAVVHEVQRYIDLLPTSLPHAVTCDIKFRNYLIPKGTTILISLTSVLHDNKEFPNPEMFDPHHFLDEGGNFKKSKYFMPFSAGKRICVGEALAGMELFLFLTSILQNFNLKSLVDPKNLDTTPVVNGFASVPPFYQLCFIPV
In data set [17] the test system is Cynomolgus monkey. Put plainly: Oral bioavailability in cynomolgus monkey at […]. As to conditions: in vivo.
A short description of data set [18]: Drug excretion in Sprague-Dawley rat assessed as unchanged recovery in feces at 6 mg/kg, iv measured after 30 mins. To be noted: faeces.
Data set [19] is described as follows: Cmax in cynomolgus monkey at 8 mg/kg, po. As to conditions: in vivo. The arrangement: dose 8 mg/kg, route oral. The data set is classed as ADME, organism-based, Macaca fascicularis.
For a further data set, the target named is Cytochrome P450 3A4 (Homo sapiens, UniProt P08684). In words: Inhibition of human CYP3A4. The format is ADME.
Sequence of Cytochrome P450 3A4 (P08684 whole entry): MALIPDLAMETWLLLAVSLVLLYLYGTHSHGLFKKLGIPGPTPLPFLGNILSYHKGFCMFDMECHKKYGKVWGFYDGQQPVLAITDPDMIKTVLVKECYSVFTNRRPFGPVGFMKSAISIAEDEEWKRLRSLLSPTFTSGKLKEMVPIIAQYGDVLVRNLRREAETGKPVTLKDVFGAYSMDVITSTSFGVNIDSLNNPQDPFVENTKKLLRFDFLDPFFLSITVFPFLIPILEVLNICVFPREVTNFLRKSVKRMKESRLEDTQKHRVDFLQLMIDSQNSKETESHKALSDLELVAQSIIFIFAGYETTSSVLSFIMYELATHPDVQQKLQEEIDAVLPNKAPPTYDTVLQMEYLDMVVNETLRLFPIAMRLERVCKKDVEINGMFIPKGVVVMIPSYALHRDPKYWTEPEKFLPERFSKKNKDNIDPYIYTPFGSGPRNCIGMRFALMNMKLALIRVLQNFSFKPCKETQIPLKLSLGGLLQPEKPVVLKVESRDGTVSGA
Another data set concerns Salmonella typhimurium. Put plainly: Induction of mutagenicity in Salmonella Typhimurium up to 5000 ug/plate by Ames test. The data set is classed as toxicity, organism-based. To be noted: salmonella enterica subsp. enterica serovar typhimurium. Put shortly: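 Ames test run up to 5000 μg/plate.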
The next data set addresses Cytochrome P450 2D6 (Homo sapiens, UniProt P10635). In words: Inhibition of human CYP2D6. The format is ADME.
A further data set addresses Cytochrome P450 2C19 (Homo sapiens, UniProt P33261). In words: Inhibition of human CYP2C19. The format is ADME.
Data set [20] is described as follows: Clearance in Sprague-Dawley rat at 2 m/kg, iv. As to conditions: in vivo. The format is ADME, organism-based.
Data set [21] in a line: Volume of distribution at steady state in cynomolgus monkey at 0.5 mg/kg, iv. As to conditions: in vivo, read-out: Vdss.
Data set [22] can be described thus: Elimination half life in cynomolgus monkey at 0.5 mg/kg, iv. To be noted: in vivo, read-out: beta t1/2.
A short description of data set [23]: Clearance in cynomolgus monkey at 0.5 mg/kg, iv. To be noted: in vivo.
Data set [24] deals with motilin receptor (Homo sapiens) (UniProt O43193). In words: Selectivity ratio of EC50 for human motilin receptor to EC50 for human GRLN receptor.

Calls of active or inactive are those of the source.

T1 sequence (Q92847 whole entry): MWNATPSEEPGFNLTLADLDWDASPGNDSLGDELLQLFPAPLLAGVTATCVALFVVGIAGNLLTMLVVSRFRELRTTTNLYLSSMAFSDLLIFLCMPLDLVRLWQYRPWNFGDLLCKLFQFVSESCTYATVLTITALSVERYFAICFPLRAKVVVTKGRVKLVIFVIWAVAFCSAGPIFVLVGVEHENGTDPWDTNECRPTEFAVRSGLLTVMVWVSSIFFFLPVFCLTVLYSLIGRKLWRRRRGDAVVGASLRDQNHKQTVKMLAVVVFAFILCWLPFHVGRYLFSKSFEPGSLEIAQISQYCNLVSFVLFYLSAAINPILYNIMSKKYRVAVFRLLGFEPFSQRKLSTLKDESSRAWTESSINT
Sequence of Cytochrome P450 2C19 (P33261 whole entry): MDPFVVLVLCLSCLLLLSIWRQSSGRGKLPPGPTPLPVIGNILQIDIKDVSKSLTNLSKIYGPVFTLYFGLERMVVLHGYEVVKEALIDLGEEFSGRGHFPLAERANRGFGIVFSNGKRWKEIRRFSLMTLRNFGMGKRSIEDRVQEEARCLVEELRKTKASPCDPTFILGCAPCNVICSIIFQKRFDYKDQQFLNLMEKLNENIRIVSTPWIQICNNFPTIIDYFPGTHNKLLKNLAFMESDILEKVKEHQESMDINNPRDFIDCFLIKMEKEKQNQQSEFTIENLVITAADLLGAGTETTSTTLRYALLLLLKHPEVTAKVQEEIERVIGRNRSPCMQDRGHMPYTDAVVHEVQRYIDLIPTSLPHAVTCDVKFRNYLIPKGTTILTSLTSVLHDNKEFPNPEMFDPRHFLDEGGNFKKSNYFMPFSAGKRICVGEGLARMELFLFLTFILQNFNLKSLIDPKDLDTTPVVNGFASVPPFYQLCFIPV
Sequence of Cytochrome P450 2D6 (P10635 whole entry): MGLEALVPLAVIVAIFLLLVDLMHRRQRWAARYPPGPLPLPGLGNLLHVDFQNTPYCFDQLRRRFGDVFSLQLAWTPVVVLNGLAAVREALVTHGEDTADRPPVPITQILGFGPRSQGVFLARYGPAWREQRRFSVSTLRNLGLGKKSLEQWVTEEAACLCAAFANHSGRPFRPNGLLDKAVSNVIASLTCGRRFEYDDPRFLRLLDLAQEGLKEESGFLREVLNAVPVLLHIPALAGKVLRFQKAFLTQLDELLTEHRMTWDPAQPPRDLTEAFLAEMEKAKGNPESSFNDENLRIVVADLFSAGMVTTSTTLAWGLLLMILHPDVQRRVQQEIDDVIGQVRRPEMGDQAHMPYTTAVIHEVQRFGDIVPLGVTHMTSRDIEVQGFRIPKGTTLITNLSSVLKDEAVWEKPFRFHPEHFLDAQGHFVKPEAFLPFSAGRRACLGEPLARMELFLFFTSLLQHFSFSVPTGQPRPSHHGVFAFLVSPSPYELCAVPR

For `C[C@@H]1C(=O)N[C@H](Cc2ccc(F)cc2)C(=O)NCCCc2ccccc2OC(C)(C)CN[C@@H](C2CC2)C(=O)N1C`, the Activity in data set [1] turned out to be 40%. In data set [2], the Ki is 12 nM.
`CC[C@H](C)[C@@H]1NCCOc2ccccc2CCCNC(=O)[C@@H](Cc2ccc(Cl)cc2)NC(=O)[C@@H](C)N(C)C1=O`: the metabolised at […] in data set [3] worked out at 86%. The half-life in data set [4] amounted to 5 min; in [13] it was 33 min. This molecule gave a Cmax in data set [5] of 60 nM. Further, the outcome with Rattus norvegicus [6] was inactive. Also, in data set [7], the Papp A→B came to 14 ×10⁻⁶ cm/s. The Papp B→A in data set [8] is 15 ×10⁻⁶ cm/s. In data set [9], this molecule showed an AUC(0-inf) of 0.0585 µM·h. The Vd in data set [10] came out at 3.2 L/kg. The EC50 in the data set with Rattus norvegicus [11] worked out at 0.39 mg/kg; in [14], 20 nM. Moreover, the bioavailability in [12] was 3%. Further, the affinity in data set [2] corresponds to a Ki of 0.35 nM.
With `C[C@@H]1CN[C@@H](C2CC2)C(=O)N(C)[C@H](C)C(=O)N[C@H](Cc2ccc(F)cc2)C(=O)NCCCc2ccccc2O1.Cl.O` [ULIMORELIN HYDROCHLORIDE], the metabolised at […] in data set [3] worked out at 68%. The Cmax in data set [5] was 390 nM; in data set [19], 1400 nM. Besides, the AUC in the data set with Cynomolgus monkey [15] amounted to 75.4 µM·min. In addition, the IC50 against Cytochrome P450 1A2 was over 100000 nM; against Cytochrome P450 2C9 it was 66000 nM; against Cytochrome P450 3A4 it was 2400 nM; against Cytochrome P450 2D6, 84000 nM; against Cytochrome P450 2C19, over 100000 nM. The same molecule had a pKa in data set [16] of 7.17. For the same molecule, in data set [7], the Papp A→B was found to be 15 ×10⁻⁶ cm/s. Besides, in data set [8], the Papp B→A worked out at 14 ×10⁻⁶ cm/s. The molecule further displayed a F in the data set with Cynomolgus monkey [17] of 24%. Besides, in data set [18], the dose excreted at 0.5 h amounted to 95%. In data set [9], this molecule gave an AUC(0-inf) of 1.37 µM·h. Also, the EC50 in the data set on Rattus norvegicus [11] amounted to 0.91 mg/kg; in [14], 29 nM. For the same molecule, the Activity entry with Salmonella typhimurium is “Non-toxic”. The same molecule gave a bioavailability in [12] of 24%. In data set [2], this molecule registered a Ki of 16 nM.
In the case of `C[C@@H]1C(=O)N[C@H](Cc2ccc(F)cc2)C(=O)NCCCc2ccc(F)cc2OCCN[C@@H](C2CC2)C(=O)N1C`, the metabolised at […] in data set [3] amounted to 54%. Besides, the half-life came to 41 min in data set [4], 29 min in [22] and 44 min in data set [13]. In addition, the Cmax in data set [5] is 900 nM; in [19] it was 90 nM. The molecule also gave an AUC in the data set on Cynomolgus monkey [15] of 10.3 µM·min. Besides, the clearance in data set [20] is 28 mL/min/kg; in data set [23] it was 20 mL/min/kg. Besides, the IC50 against Cytochrome P450 1A2 is over 100000 nM; at Cytochrome P450 2C9, over 100000 nM; at Cytochrome P450 3A4, 1200 nM; against Cytochrome P450 2D6, 31000 nM; on Cytochrome P450 2C19 it was over 100000 nM. In addition, the Papp A→B in [7] came to 19.8 ×10⁻⁶ cm/s. Moreover, the Papp B→A in [8] stood at 12.5 ×10⁻⁶ cm/s. The Vd amounted to 0.66 L/kg in data set [21] and 1.8 L/kg in data set [10]. The F with Cynomolgus monkey [17] was 7%. The molecule also gave an AUC(0-inf) in data set [9] of 1.67 µM·h. Also, the results for the EC50 (in the data set with Rattus norvegicus [11]; in data set [14]) were 1.2 mg/kg and 27 nM, respectively. Besides, the bioavailability in [12] came to 36%. This molecule came in with a Ki in data set [2] of 2.6 nM.
Consider `CCC[C@@H]1NCCOc2ccccc2/C=C/CNC(=O)[C@@H](Cc2ccccc2)NC(=O)CN(C)C1=O`, for which the Ratio EC50 in data set [24] is over 100. For the same molecule, the Ki in data set [2] is 86 nM. Besides, the EC50 in data set [14] is 134 nM.
Turning to `CCCCCCCC(=O)OC[C@H](NC(=O)CNC(=O)[C@@H](N)CCCNC(=N)N)C(=O)N[C@@H](CO)C(=O)N[C@@H](Cc1ccccc1)C(=O)N[C@@H](CC(C)C)C(=O)N[C@@H](CO)C(=O)N1CCC[C@H]1C(=O)N[C@@H](CCC(=O)O)C(=O)N[C@@H](Cc1cnc[nH]1)C(=O)N[C@@H](CCC(N)=O)C(=O)N[C@@H](CCCCN)C(=O)N[C@@H](C)C(=O)N[C@@H](CCC(N)=O)C(=O)N[C@@H](CCC(N)=O)C(=O)N[C@@H](CCCNC(=N)N)C(=O)N[C@@H](CCCCN)C(=O)N[C@@H](CCC(=O)O)C(=O)N[C@@H](CO)C(=O)N[C@@H](CCCCN)C(=O)N[C@@H](CCCCN)C(=O)N1CCC[C@H]1C(=O)N1CCC[C@H]1C(=O)N[C@@H](C)C(=O)N[C@@H](CCCCN)C(=O)N[C@@H](CC(C)C)C(=O)N[C@@H](CCC(N)=O)C(=O)N1CCC[C@H]1C(=O)O` [GHRELIN], in the data set with Rattus norvegicus [6], the result was inactive. The molecule further gave an EC50 in the data set on Rattus norvegicus [11] of 0.04 mg/kg.

What is called Ki is the equilibrium dissociation constant of an inhibitor or competing ligand from its target. One may read the Cmax as the highest concentration seen after dosing. As usually defined, the AUC(0-inf) is total exposure, with the tail of the curve extrapolated. In general, bioavailability refers to the share of a dose that reaches the circulation, judged against a reference dose that is usually intravenous. As usually defined, the AUC is the area under the concentration-time curve, a measure of exposure. In general, IC50 refers to the concentration that inhibits the measured activity by half. The pKa is the negative logarithm of the acid dissociation constant. The term clearance denotes a measure of how efficiently the substance is removed, as volume per time.
